According to ChEMBL document CHEMBL3272221, “Phosphorus-nitrogen compounds. 21. Murine oncolytic and antifertility effect of adamantylaziridine compounds” (J Med Chem, 1978):
Calls of active or inactive are those of the source. The calls are words filed in the database; no cut-off is given here.

Columns and labels:
L1210 [1] = experiment: Antitumor activity against mouse L1210 cells allografted in mouse assessed as mean survival time at 50 mg/kg, ip after 9 days; type: functional; conditions: route intraperitoneal
Procedure, shortened: (§1)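 Mice bearing ip-implanted L1210 ascites cells dosed ip daily for 9 days, run by NCI contractors. Activity was expressed as % T/C, the mean survival time of treated over control animals as a percent, with >125% taken as active. Deaths at a given dose were recorded as toxicity.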

Mus musculus [2] = experiment: Antifertility activity in male Swiss albino mouse assessed as nonpregnant female mouse at 33.8 mg/kg, po qd administered for 5 days followed by mating measured after 5 weeks; type: functional, organism-based; set-up: dose 33.8 mg/kg
Procedure, shortened: (§2)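 Male Swiss albino mice, 4–6 per group, dosed ip or orally by gavage for five consecutive days (10, 15, 22.5 or 33.8 mg/kg), then serially mated with females over successive mating periods against control groups. Read-outs were nonpregnant/total females and viable/total conceptus per period. Student's t test versus control (p < 0.05) was used only for groups with at least two pregnant females.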

Mus musculus [3] = experiment: Antifertility activity in male Swiss albino mouse assessed as nonpregnant female mouse at 10 mg/kg, ip qd administered for 5 days followed by mating measured after 2 weeks; type: functional, organism-based; set-up: dose 10 mg/kg; procedure, shortened: as §2
Mus musculus [4] = experiment: Antifertility activity in male Swiss albino mouse assessed as nonpregnant female mouse at 33.8 mg/kg, ip qd administered for 5 days followed by mating measured after 3 weeks; type: functional, organism-based; set-up: dose 33.8 mg/kg; procedure, shortened: as §2
Mus musculus [5] = experiment: Toxicity in mouse allografted with mouse L1210 cells assessed as death at 200 mg/kg, ip; type: organism-based; set-up: dose 200 mg/kg, route intraperitoneal; conditions: in vivo; procedure, shortened: as §1
Mus musculus [6] = experiment: Antifertility activity in male Swiss albino mouse assessed as nonpregnant female mouse at 15 mg/kg, po qd administered for 5 days followed by mating measured after 1 week; type: functional, organism-based; set-up: dose 15 mg/kg; procedure, shortened: as §2
Mus musculus [7] = experiment: Antifertility activity in male Swiss albino mouse assessed as nonpregnant female mouse at 22.5 mg/kg, po qd administered for 5 days followed by mating measured after 3 weeks; type: functional, organism-based; set-up: dose 22.5 mg/kg; procedure, shortened: as §2
[8] = Octanol-water partition coefficient, log P of the compound; type: physicochemical
Procedure, shortened: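 Shake-flask partitioning: 0.5 g solute in 50.0 mL each of 1-octanol and water, shaken 18 h at 24 °C. Layers were separated, filtered and evaporated (octanol removed as its water azeotrope), dried at 70 °C and weighed. Concentrations were determined gravimetrically.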

Mus musculus [9] = experiment: Antifertility activity in male Swiss albino mouse assessed as nonpregnant female mouse at 15 mg/kg, ip qd administered for 5 days followed by mating measured after 1 week; type: functional, organism-based; set-up: dose 15 mg/kg; procedure, shortened: as §2
Mus musculus [10] = experiment: Antifertility activity in male Swiss albino mouse assessed as viable conceptus at 10 mg/kg, ip qd administered for 5 days followed by mating measured after 4 weeks; type: functional, organism-based; set-up: dose 10 mg/kg; procedure, shortened: as §2
Mus musculus [11] = experiment: Antifertility activity in male Swiss albino mouse assessed as viable conceptus at 22.5 mg/kg, ip qd administered for 5 days followed by mating measured after 2 weeks; type: functional, organism-based; set-up: dose 22.5 mg/kg; procedure, shortened: as §2
Mus musculus [12] = experiment: Antifertility activity in male Swiss albino mouse assessed as viable conceptus at 10 mg/kg, ip administered for 5 days followed by mating measured after 5 weeks; type: functional, organism-based; set-up: dose 10 mg/kg; procedure, shortened: as §2
Mus musculus [13] = experiment: Antifertility activity in male Swiss albino mouse assessed as viable conceptus at 10 mg/kg, ip qd administered for 5 days followed by mating measured after 1 week; type: functional, organism-based; set-up: dose 10 mg/kg; procedure, shortened: as §2
Mus musculus [14] = experiment: Antifertility activity in male Swiss albino mouse assessed as nonpregnant female mouse at 33.8 mg/kg, po qd administered for 5 days followed by mating measured after 1 week; type: functional, organism-based; set-up: dose 33.8 mg/kg; procedure, shortened: as §2
Mus musculus [15] = experiment: Antifertility activity in male Swiss albino mouse assessed as nonpregnant female mouse at 33.8 mg/kg, ip qd administered for 5 days followed by mating measured after 1 week; type: functional, organism-based; set-up: dose 33.8 mg/kg; procedure, shortened: as §2
Mus musculus [16] = experiment: Antifertility activity in male Swiss albino mouse assessed as nonpregnant female mouse at 10 mg/kg, […] administered for 5 days followed by mating measured after 1 week; type: functional, organism-based; set-up: dose 10 mg/kg; procedure, shortened: as §2
[17] = Solubility of the compound in water; type: physicochemical; conditions: buffer
Procedure, shortened: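 Saturated aqueous solutions were shaken 23 h at 24 °C. The dissolved amount was determined gravimetrically after evaporation and drying at 70 °C.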

Mus musculus [18] = experiment: Antifertility activity in male Swiss albino mouse assessed as nonpregnant female mouse at 33.8 mg/kg, ip qd administered for 5 days followed by mating measured after 4 weeks; type: functional, organism-based; set-up: dose 33.8 mg/kg; procedure, shortened: as §2
Mus musculus [19] = experiment: Antifertility activity in male Swiss albino mouse assessed as nonpregnant female mouse at 22.5 mg/kg, po qd administered for 5 days followed by mating measured after 5 weeks; type: functional, organism-based; set-up: dose 22.5 mg/kg; procedure, shortened: as §2
Mus musculus [20] = experiment: Antifertility activity in male Swiss albino mouse assessed as viable conceptus at 33.8 mg/kg, po qd administered for 5 days followed by mating measured after 3 weeks; type: functional, organism-based; set-up: dose 33.8 mg/kg; procedure, shortened: as §2
Mus musculus [21] = experiment: Antifertility activity in male Swiss albino mouse assessed as nonpregnant female mouse at 22.5 mg/kg, ip qd administered for 5 days followed by mating measured after 1 week; type: functional, organism-based; set-up: dose 22.5 mg/kg; procedure, shortened: as §2
Mus musculus [22] = experiment: Antifertility activity in male Swiss albino mouse assessed as viable conceptus at 22.5 mg/kg, ip qd administered for 5 days followed by mating measured after 3 weeks; type: functional, organism-based; set-up: dose 22.5 mg/kg; procedure, shortened: as §2
Mus musculus [23] = experiment: Antifertility activity in male Swiss albino mouse assessed as nonpregnant female mouse at 22.5 mg/kg, ip qd administered for 5 days followed by mating measured after 5 weeks; type: functional, organism-based; set-up: dose 22.5 mg/kg; procedure, shortened: as §2
Mus musculus [24] = experiment: Antifertility activity in male Swiss albino mouse assessed as nonpregnant female mouse at 10 mg/kg, ip qd administered for 5 days followed by mating measured after 4 weeks; type: functional, organism-based; set-up: dose 10 mg/kg; procedure, shortened: as §2
Mus musculus [25] = experiment: Antifertility activity in male Swiss albino mouse assessed as viable conceptus at 15 mg/kg, ip administered for 5 days followed by mating measured after 5 weeks; type: functional, organism-based; set-up: dose 15 mg/kg; procedure, shortened: as §2
Mus musculus [26] = experiment: Antifertility activity in male Swiss albino mouse assessed as nonpregnant female mouse at 33.8 mg/kg, ip qd administered for 5 days followed by mating measured after 5 weeks; type: functional, organism-based; set-up: dose 33.8 mg/kg; procedure, shortened: as §2
Mus musculus [27] = experiment: Antifertility activity in male Swiss albino mouse assessed as viable conceptus at 10 mg/kg, ip qd administered for 5 days followed by mating measured after 3 weeks; type: functional, organism-based; set-up: dose 10 mg/kg; procedure, shortened: as §2
Mus musculus [28] = experiment: Antifertility activity in male Swiss albino mouse assessed as nonpregnant female mouse at 33.8 mg/kg, ip qd administered for 5 days followed by mating measured after 2 weeks; type: functional, organism-based; set-up: dose 33.8 mg/kg; procedure, shortened: as §2
Mus musculus [29] = experiment: Antifertility activity in male Swiss albino mouse assessed as nonpregnant female mouse at 15 mg/kg, po qd administered for 5 days followed by mating measured after 5 weeks; type: functional, organism-based; set-up: dose 15 mg/kg; procedure, shortened: as §2
Mus musculus [30] = experiment: Antifertility activity in male Swiss albino mouse assessed as nonpregnant female mouse at 10 mg/kg, ip qd administered for 5 days followed by mating measured after 3 weeks; type: functional, organism-based; set-up: dose 10 mg/kg; procedure, shortened: as §2
Mus musculus [31] = experiment: Antifertility activity in male Swiss albino mouse assessed as reduction of litter size at 10 mg/kg, po administered for 5 days followed by mating measured for 2 weeks; type: functional, organism-based; set-up: dose 10 mg/kg; procedure, shortened: as §2
L1210 [32] = experiment: Antitumor activity against mouse L1210 cells allografted in mouse assessed as mean survival time at 10 mg/kg, ip after 9 days; type: functional; conditions: route intraperitoneal; procedure, shortened: as §1
Mus musculus [33] = experiment: Toxicity in mouse allografted with mouse L1210 cells assessed as death at 20 mg/kg, ip; type: organism-based; set-up: dose 20 mg/kg, route intraperitoneal; conditions: in vivo; procedure, shortened: as §1
Mus musculus [34] = experiment: Antifertility activity in male Swiss albino mouse assessed as viable conceptus at 10 mg/kg, po qd administered for 5 days followed by mating measured after 4 weeks; type: functional, organism-based; set-up: dose 10 mg/kg; procedure, shortened: as §2

Q: With O=P(N1CC1)(N1CC1)C12CC3CC(CC(C3)C1)C2 as the compound, how does the T/C (L1210 [1]) read?
A: 243%

Q: What about the Activity (Mus musculus [2]) of the same compound?
A: inactive

Q: What about the Activity (Mus musculus [3]) of the same compound?
A: inactive

Q: And the Activity (Mus musculus [4])?
A: Active

Q: What about the Activity (Mus musculus [5]) of the same compound?
A: Toxic

Q: And the Activity (Mus musculus [6])?
A: inactive

Q: What about the Activity (Mus musculus [7]) of the same compound?
A: inactive

Q: And the logP [8]?
A: 0.88

Q: What about the Activity (Mus musculus [9]) of the same compound?
A: Active

Q: What about the Activity (Mus musculus [10]) of the same compound?
A: inactive

Q: And the Activity (Mus musculus [11])?
A: inactive

Q: What about the Activity (Mus musculus [12]) of the same compound?
A: inactive

Q: And the Activity (Mus musculus [13])?
A: Active

Q: And the Activity (Mus musculus [14])?
A: inactive

Q: What about the Activity (Mus musculus [15]) of the same compound?
A: Active

Q: And the Activity (Mus musculus [16])?
A: inactive

Q: And the solubility [17]?
A: 0.94%

Q: And the Activity (Mus musculus [18])?
A: Active

Q: And the Activity (Mus musculus [19])?
A: inactive

Q: What about the Activity (Mus musculus [20]) of the same compound?
A: inactive

Q: What about the Activity (Mus musculus [21]) of the same compound?
A: Active

Q: And the Activity (Mus musculus [22])?
A: Active

Q: And the Activity (Mus musculus [23])?
A: inactive

Q: What about the Activity (Mus musculus [24]) of the same compound?
A: inactive

Q: What about the Activity (Mus musculus [25]) of the same compound?
A: inactive

Q: And the Activity (Mus musculus [26])?
A: Active

Q: What about the Activity (Mus musculus [27]) of the same compound?
A: inactive

Q: And the Activity (Mus musculus [28])?
A: Active

Q: What about the Activity (Mus musculus [29]) of the same compound?
A: inactive

Q: Which Activity (Mus musculus [30]) does the source give for O=P(NC12CC3CC(CC(C3)C1)C2)(N1CC1)N1CC1 here?
A: Active

Q: And the logP [8]?
A: 1.45

Q: What about the Activity (Mus musculus [31]) of the same compound?
A: Active

Q: And the Activity (Mus musculus [13])?
A: Active

Q: What about the solubility [17] of the same compound?
A: 0.13%

Q: And the T/C (L1210 [32])?
A: 244%

Q: What about the Activity (Mus musculus [33]) of the same compound?
A: Toxic

Q: What about the Activity (Mus musculus [34]) of the same compound?
A: inactive
